Here are results for 24 compounds from ChEMBL document CHEMBL1155396, “The synthesis and angiotensin converting enzyme (ACE) inhibitory activity of chalcones and their pyrazole derivatives” (Bioorg Med Chem Lett, 2010).

As a reminder, the IC50 is the concentration that inhibits the measured activity by half.

The target of assay [1] is T1, Angiotensin-converting enzyme (Oryctolagus cuniculus, UniProt P12822).
T1 sequence (P12822 whole entry): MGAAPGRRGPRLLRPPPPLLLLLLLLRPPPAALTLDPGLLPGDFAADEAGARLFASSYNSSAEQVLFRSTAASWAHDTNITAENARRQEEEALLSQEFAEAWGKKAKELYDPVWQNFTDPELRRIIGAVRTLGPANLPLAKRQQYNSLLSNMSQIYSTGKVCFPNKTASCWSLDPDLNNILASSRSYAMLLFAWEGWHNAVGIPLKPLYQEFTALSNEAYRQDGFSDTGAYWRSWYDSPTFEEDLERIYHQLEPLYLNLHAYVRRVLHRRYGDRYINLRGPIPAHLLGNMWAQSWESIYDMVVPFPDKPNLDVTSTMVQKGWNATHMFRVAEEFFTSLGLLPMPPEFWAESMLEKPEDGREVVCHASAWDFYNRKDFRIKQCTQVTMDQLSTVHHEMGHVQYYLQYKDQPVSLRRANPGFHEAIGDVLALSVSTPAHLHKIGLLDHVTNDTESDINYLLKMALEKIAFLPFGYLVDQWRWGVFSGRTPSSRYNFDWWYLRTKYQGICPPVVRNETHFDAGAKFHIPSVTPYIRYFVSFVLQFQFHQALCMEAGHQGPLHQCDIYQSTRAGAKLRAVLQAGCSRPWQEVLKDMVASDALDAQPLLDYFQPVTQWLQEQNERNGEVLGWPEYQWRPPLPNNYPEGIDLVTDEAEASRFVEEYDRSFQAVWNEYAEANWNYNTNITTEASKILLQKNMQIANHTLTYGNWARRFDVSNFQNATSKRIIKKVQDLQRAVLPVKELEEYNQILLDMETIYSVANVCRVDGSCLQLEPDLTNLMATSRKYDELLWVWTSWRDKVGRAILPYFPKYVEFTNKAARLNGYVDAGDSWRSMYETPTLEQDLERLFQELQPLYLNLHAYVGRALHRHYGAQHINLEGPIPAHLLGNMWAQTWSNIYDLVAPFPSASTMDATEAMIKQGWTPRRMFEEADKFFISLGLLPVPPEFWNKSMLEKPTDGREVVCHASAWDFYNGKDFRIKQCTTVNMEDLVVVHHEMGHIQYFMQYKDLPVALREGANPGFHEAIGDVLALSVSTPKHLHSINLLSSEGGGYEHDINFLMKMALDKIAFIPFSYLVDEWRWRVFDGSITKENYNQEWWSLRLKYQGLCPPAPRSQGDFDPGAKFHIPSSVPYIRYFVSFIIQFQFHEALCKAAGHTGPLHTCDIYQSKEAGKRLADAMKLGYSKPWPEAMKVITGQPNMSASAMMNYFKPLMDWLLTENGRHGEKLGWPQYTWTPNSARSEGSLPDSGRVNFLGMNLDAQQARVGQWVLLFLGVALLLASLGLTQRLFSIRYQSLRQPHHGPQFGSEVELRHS
The assay can be described thus: (§1) Inhibition of ACE in rabbit lung assessed as decrease in dansylglycine concentration after 5 mins by HPLC analysis. Summed up: (§2)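 Rabbit lung ACE, pre-incubated 5 min at 37 °C with compound dissolved in HEPES assay buffer. Reaction started with substrate dansyltriglycine (7.86 mM) plus internal standard dansyl-L-glutamine (0.353 mM), both in the added combined solution. Incubation time was set from a calibration curve. Dansylglycine was quantified by reversed-phase HPLC with UV detection, using isocratic 10 mM NaH₂PO₄ (pH 7)/acetonitrile 88:12. Percent inhibition was taken versus control, with IC50 by nonlinear regression; means of three experiments.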

The target in assay [2] is T2, Angiotensin-converting enzyme (Oryctolagus cuniculus) (UniProt P12822).
T2 sequence (whole entry): T1 sequence (P12822 whole entry)
The assay is described as §1. In short, it runs like this: as §2

On to `COc1cccc(C2CC(c3cc(OC)c(OC)c(OC)c3)=NN2C)c1` (centres undefined), for which the IC50 in assay [1] turned out to be 889 µM.

`O=c1cc(-c2ccc(O)c(O)c2)oc2cc(O[C@@H]3O[C@H](CO)[C@@H](O)[C@H](O)[C@H]3O)cc(O)c12` [GALUTEOLIN]: the IC50 in assay [1] was found to be 280 µM.

As to `COc1cc(C2CC(c3cc(OC)c(OC)c(OC)c3)=NN2C)ccc1O` (centres undefined), the IC50 in assay [1] was 674 µM.

`COc1ccc(C2CC(c3cc(OC)c(OC)c(OC)c3)=NN2C)cc1N` (centres undefined): the IC50 in assay [1] turned out to be 749 µM.

Turning to `COc1ccc(C2C[C-](c3cc(OC)c(OC)c(OC)c3)N=[N+]2C)cc1[N+](=O)[O-]` (centres undefined), in assay [1], the IC50 came to 213 µM.

On to `COc1ccc(C2CC(c3cc(OC)c(OC)c(OC)c3)=NN2C)cc1F` (centres undefined), for which the IC50 in assay [1] was determined as 770 µM.

On to `COc1ccc(/C=C/C(=O)c2cc(OC)c(OC)c(OC)c2)cc1O`, for which the inhibition entry in assay [2] is “Dose-dependent effect”. Moreover, in assay [1], the half-inhibitory concentration (IC50) was found to be 225 µM.

`COc1ccc(/C=C/C(=O)c2cc(OC)c(OC)c(OC)c2)cc1`: in assay [1], the 50% inhibitory concentration (IC50) is 574 µM.

As for `COc1ccc(C2CC(c3cc(OC)c(OC)c(OC)c3)=NN2C)cc1` (centres undefined), the inhibition entry in assay [2] is “Dose-dependent effect”. For the same compound, the IC50 in assay [1] was determined as 435 µM.

Turning to `COc1cc(C2=NN(C)C(c3ccccc3)C2)cc(OC)c1OC` (centres undefined), the 50% inhibitory concentration (IC50) in assay [1] turned out to be 805 µM.

Regarding `O=c1cc(-c2ccc(O)cc2)oc2cc(O)cc(O)c12` [APIGENIN], the IC50 in assay [1] came to 280 µM.

For the compound `COc1ccc(/C=C/C(=O)c2cc(OC)c(OC)c(OC)c2)cc1N`, in assay [2], the inhibition entry is “Dose-dependent effect”. The IC50 in assay [1] was 219 µM.

As for `O=C(O)[C@H]1O[C@@H](Oc2c(-c3ccc(O)c(O)c3)oc3cc(O)cc(O)c3c2=O)[C@H](O)[C@@H](O)[C@@H]1O` [QUERCETIN GLUCURONIDE], in assay [1], the concentration for half-maximal inhibition (IC50) amounted to 200 µM.

In the case of `O=c1cc(-c2ccc(O)c(O)c2)oc2cc(O)cc(O)c12` [LUTEOLIN], the concentration for half-maximal inhibition (IC50) in assay [1] turned out to be 290 µM.

As to `COc1cc([C-]2CC(c3ccc([N+](=O)[O-])c(O)c3)[N+](C)=N2)cc(OC)c1OC` (centres undefined), in assay [1], the half-inhibitory concentration (IC50) is 599 µM.

Turning to `O=c1c(O[C@@H]2O[C@H](CO)[C@H](O)[C@H](O)[C@H]2O)c(-c2ccc(O)cc2)oc2cc(O)cc(O)c12` [TRIFOLIN], in assay [1], the half-inhibitory concentration (IC50) is 260 µM.

For the compound `COc1cccc(/C=C/C(=O)c2cc(OC)c(OC)c(OC)c2)c1`, the concentration for half-maximal inhibition (IC50) in assay [1] was determined as 622 µM.

On to `COc1cc(/C=C/C(=O)c2cc(OC)c(OC)c(OC)c2)ccc1O`, for which, in assay [2], the inhibition result is “Dose-dependent effect”. Moreover, the IC50 in assay [1] turned out to be 246 µM.

Turning to `COc1ccc(/C=C/C(=O)c2cc(OC)c(OC)c(OC)c2)cc1[N+](=O)[O-]`, the 50% inhibitory concentration (IC50) in assay [1] worked out at 516 µM.

Regarding `COc1ccc(C2CC(c3cc(OC)c(OC)c(OC)c3)=NN2C)cc1O` (centres undefined), in assay [1], the half-inhibitory concentration (IC50) was 762 µM.

Take `COc1cc(C(=O)/C=C/c2ccc([N+](=O)[O-])c(O)c2)cc(OC)c1OC`: the half-maximal inhibitory concentration (IC50) in assay [1] stood at 552 µM.

Turning to `COc1cc(C(=O)/C=C/c2ccccc2)cc(OC)c1OC`, in assay [2], the inhibition result was “Dose-dependent effect”. Also, the IC50 in assay [1] was 338 µM.

Take `COc1ccc(/C=C/C(=O)c2cc(OC)c(OC)c(OC)c2)cc1F`: the IC50 in assay [1] is 570 µM.

As for `COc1ccc(C2CC(c3cc(OC)c(OC)c(OC)c3)=NN2C)cc1[N+](=O)[O-]` (centres undefined), the inhibition entry in assay [2] was “Dose-dependent effect”.
